pIC50: −log10 of the molar value.
Columns and labels:
COLO 205 [1] = test: Induction of cell cycle arrest in human COLO205 cells assessed as accumulation at G2 phase at 25 uM after 48 hrs by propidium iodide staining based flow cytometry (reference value: 13.2%); format: functional
Method in brief: (§1)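 Colo-205 seeded at 5 × 10⁵ cells/ml in 6-well plates and grown 24 h. Treated at 1, 5, 10 and 25 µM for 48 h. Harvested, washed in PBS, fixed in 70% ethanol overnight at −20 °C. Stained 30 min in the dark with PI, EDTA, RNase and Triton X-100 in PBS. DNA content by flow cytometry, sub-G1 taken as apoptotic. Untreated/DMSO negative control; camptothecin 1 µM positive control; two experiments.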

COLO 205 [2] = test: Induction of mitochondrial membrane potential loss in human COLO205 cells at 1 uM after 48 hrs by Rh-123 staining based flow cytometry (reference value: 12.4%); format: functional
COLO 205 [3] = test: Induction of cell cycle arrest in human COLO205 cells assessed as accumulation at G1 phase at 25 uM after 48 hrs by propidium iodide staining based flow cytometry (reference value: 45.7%); format: functional; method in brief: as §1
COLO 205 [4] = test: Induction of cell cycle arrest in human COLO205 cells assessed as accumulation at G2 phase at 1 uM after 48 hrs by propidium iodide staining based flow cytometry (reference value: 13.2%); format: functional
COLO 205 [5] = test: Induction of mitochondrial membrane potential loss in human COLO205 cells at 25 uM after 48 hrs by Rh-123 staining based flow cytometry (reference value: 12.4%); format: functional
COLO 205 [6] = test: Induction of apoptosis in human COLO205 cells assessed as accumulation at subG1 phase at 5 uM after 48 hrs by propidium iodide staining based flow cytometry (reference value: 12%); format: functional; method in brief: as §1
COLO 205 [7] = test: Induction of cell cycle arrest in human COLO205 cells assessed as accumulation at G2 phase at 10 uM after 48 hrs by propidium iodide staining based flow cytometry (reference value: 13.2%); format: functional; method in brief: as §1
A-431 = test: Cytotoxicity against human A431 cells after 24 hrs by MTT assay; format: functional, cell-based; conditions: A-431, 24 h
Method in brief: (§2)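 Cells kept in DMEM with 10% foetal calf serum, penicillin and streptomycin, at 37 °C under 5% CO2. For assays serum lowered to 3%. Cells treated with test material at 0.04–60 µM for 24 h, then MTT (250 µg/mL) for 3 h. Formazan OD read at 570 nm. IC50 by non-linear regression, mean of triplicates. BEZ-235 as positive control.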

COLO 205 [8] = test: Induction of apoptosis in human COLO205 cells assessed as accumulation at subG1 phase at 25 uM after 48 hrs by propidium iodide staining based flow cytometry (reference value: 12%); format: functional; method in brief: as §1
COLO 205 [9] = test: Induction of apoptosis in human COLO205 cells assessed as accumulation at subG1 phase after 48 hrs by propidium iodide staining based flow cytometry; format: functional, cell-based; method in brief: as §1
COLO 205 [10] = test: Induction of mitochondrial membrane potential loss in human COLO205 cells at 10 uM after 48 hrs by Rh-123 staining based flow cytometry (reference value: 12.4%); format: functional
COLO 205 [11] = test: Induction of cell cycle arrest in human COLO205 cells assessed as accumulation at S phase at 10 uM after 48 hrs by propidium iodide staining based flow cytometry (reference value: 13.8%); format: functional; method in brief: as §1
COLO 205 [12] = test: Induction of cell cycle arrest in human COLO205 cells assessed as accumulation at G1 phase at 10 uM after 48 hrs by propidium iodide staining based flow cytometry (reference value: 45.7%); format: functional; method in brief: as §1
COLO 205 [13] = test: Induction of cell cycle arrest in human COLO205 cells assessed as accumulation at S phase at 5 uM after 48 hrs by propidium iodide staining based flow cytometry (reference value: 13.8%); format: functional; method in brief: as §1
COLO 205 [14] = test: Induction of cell cycle arrest in human COLO205 cells assessed as accumulation at G1 phase at 1 uM after 48 hrs by propidium iodide staining based flow cytometry (reference value: 45.7%); format: functional
COLO 205 [15] = test: Induction of mitochondrial membrane potential loss in human COLO205 cells at 5 uM after 48 hrs by Rh-123 staining based flow cytometry (reference value: 12.4%); format: functional
[16] = Cytotoxicity against human HCT116 cells after 24 hrs by MTT assay; format: functional, cell-based; conditions: HCT-116, 24 h; method in brief: as §2
COLO 205 [17] = test: Induction of cell cycle arrest in human COLO205 cells assessed as accumulation at S phase at 1 uM after 48 hrs by propidium iodide staining based flow cytometry (reference value: 13.8%); format: functional
T47D = test: Cytotoxicity against human T47D cells after 24 hrs by MTT assay; format: functional, cell-based; method in brief: as §2
COLO 205 [18] = test: Cytotoxicity against human COLO205 cells after 24 hrs by MTT assay; format: functional, cell-based; conditions: COLO 205, 24 h; method in brief: as §2
COLO 205 [19] = test: Induction of cell cycle arrest in human COLO205 cells assessed as accumulation at S phase at 25 uM after 48 hrs by propidium iodide staining based flow cytometry (reference value: 13.8%); format: functional; method in brief: as §1
COLO 205 [20] = test: Induction of apoptosis in human COLO205 cells assessed as accumulation at subG1 phase at 10 uM after 48 hrs by propidium iodide staining based flow cytometry (reference value: 12%); format: functional; method in brief: as §1
[21] = Cytotoxicity against human PC3 cells after 24 hrs by MTT assay; format: functional, cell-based; conditions: PC-3, 24 h; method in brief: as §2
[22] = Cytotoxicity against human NCI-H322 cells after 24 hrs by MTT assay; format: functional, cell-based; conditions: NCI-H322, 24 h; method in brief: as §2
COLO 205 [23] = test: Induction of cell cycle arrest in human COLO205 cells assessed as accumulation at G1 phase at 5 uM after 48 hrs by propidium iodide staining based flow cytometry (reference value: 45.7%); format: functional; method in brief: as §1
COLO 205 [24] = test: Induction of apoptosis in human COLO205 cells assessed as accumulation at subG1 phase at 1 uM after 48 hrs by propidium iodide staining based flow cytometry (reference value: 12%); format: functional
COLO 205 [25] = test: Induction of cell cycle arrest in human COLO205 cells assessed as accumulation at G2 phase at 5 uM after 48 hrs by propidium iodide staining based flow cytometry (reference value: 13.2%); format: functional; method in brief: as §1
A549 = test: Cytotoxicity against human A549 cells after 24 hrs by MTT assay; format: functional, cell-based; conditions: A549, 24 h; method in brief: as §2

COc1ccc(/C=C\C(=O)O)c(OCc2cn(-c3ccc(CC#N)cc3)nn2)c1CC=C(C)C
Activity (COLO 205 [1]): 10.4% | Activity (COLO 205 [2]): 24.4% | Activity (COLO 205 [3]): 38.5% | Activity (COLO 205 [4]): 12.9% | Activity (COLO 205 [5]): 29.9% | Activity (COLO 205 [6]): 15.2% | Activity (COLO 205 [7]): 11.2% | pIC50 (A-431): 5.14 | Activity (COLO 205 [8]): 24.1% | Activity (COLO 205 [9]): Dose-dependent effect | Activity (COLO 205 [10]): 29.7% | Activity (COLO 205 [11]): 14.7% | Activity (COLO 205 [12]): 45% | Activity (COLO 205 [13]): 16.1% | Activity (COLO 205 [14]): 46.4% | Activity (COLO 205 [15]): 26.9% | pIC50 [16]: 5.31 | Activity (COLO 205 [17]): 13.9% | pIC50 (T47D): 5.44 | pIC50 (COLO 205 [18]): 5.89 | Activity (COLO 205 [19]): 13.2% | Activity (COLO 205 [20]): 15.7% | pIC50 [21]: 4.58 | pIC50 [22]: 4.39 | Activity (COLO 205 [23]): 46.8% | Activity (COLO 205 [24]): 12.5% | Activity (COLO 205 [25]): 11.5% | pIC50 (A549): 4.45

COc1ccc(/C=C\C(=O)O)c(OCc2cn(-c3ccccc3)nn2)c1CC=C(C)C
pIC50 (A-431): 4.67 | pIC50 [16]: 4.59 | pIC50 (T47D): 4.47 | pIC50 (COLO 205 [18]): 4.49 | pIC50 [21]: 4.46 | pIC50 [22]: 4.53 | pIC50 (A549): 4.39

COc1ccc(-n2cc(COc3c(/C=C\C(=O)O)ccc(OC)c3CC=C(C)C)nn2)cc1
pIC50 [16]: 5.06 | pIC50 (A549): 4.99

COc1ccc(/C=C\C(=O)O)c(OCc2cn(-c3ccc4c(c3)OCO4)nn2)c1CC=C(C)C
pIC50 (A-431): 4.64 | pIC50 [16]: 4.69 | pIC50 (T47D): 4.88 | pIC50 [21]: 4.49 | pIC50 [22]: 4.64 | pIC50 (A549): 4.71

COc1ccc(/C=C\C(=O)O)c(OCc2cn(-c3ccccc3C(=O)N3CCC(O)C3)nn2)c1CC=C(C)C (stereo not given)
pIC50 (A-431): 4.50 | pIC50 [16]: 4.49 | pIC50 (T47D): 4.87 | pIC50 (COLO 205 [18]): 4.60 | pIC50 [21]: 4.44

COc1cccc(-n2cc(COc3c(/C=C\C(=O)O)ccc(OC)c3CC=C(C)C)nn2)c1
pIC50 (A-431): 4.63 | pIC50 [16]: 4.67 | pIC50 (T47D): 4.69 | pIC50 [22]: 4.60 | pIC50 (A549): 4.37

COc1ccc(/C=C\C(=O)O)c(OCc2cn(-c3cccc([N+](=O)[O-])c3)nn2)c1CC=C(C)C
pIC50 (A-431): 4.74 | pIC50 [16]: 4.56 | pIC50 (T47D): 4.81 | pIC50 (COLO 205 [18]): 5.16 | pIC50 [21]: 4.38 | pIC50 [22]: 4.36

COc1ccc(/C=C\C(=O)O)c(OCc2cn(-c3nc4ccccc4s3)nn2)c1CC=C(C)C
pIC50 (A-431): 4.68 | pIC50 [16]: 4.79 | pIC50 (T47D): 4.76 | pIC50 (COLO 205 [18]): 4.69 | pIC50 [22]: 4.64 | pIC50 (A549): 4.38

COc1ccc(/C=C\C(=O)O)c(OCc2cn(-c3ccc(NC(C)=O)cc3)nn2)c1CC=C(C)C
pIC50 (A-431): 4.63 | pIC50 (T47D): 4.76 | pIC50 (COLO 205 [18]): 4.65 | pIC50 [22]: 4.34

COc1ccc(/C=C\C(=O)O)c(OCc2cn(-c3ccccc3F)nn2)c1CC=C(C)C
pIC50 (A-431): 4.91 | pIC50 (T47D): 4.96 | pIC50 (COLO 205 [18]): 4.84 | pIC50 [21]: 4.62 | pIC50 [22]: 4.34

COc1ccc(/C=C\C(=O)O)c(OCc2cn(-c3cccc(C#N)c3)nn2)c1CC=C(C)C
pIC50 (A-431): 4.64 | pIC50 [16]: 4.45 | pIC50 (T47D): 4.72 | pIC50 (COLO 205 [18]): 4.57 | pIC50 [21]: 4.34 | pIC50 [22]: 4.58
